Bioassay records from PubChem.
Rows were chosen to be rich in hits. Some 4.4% of all compounds tested hit in one or more screens of this group.
Calb FLC – C. albicans growth modulation with fluconazole; C. albicans CaCi-2 (fluconazole-resistant clinical isolate) + fluconazole, Alamar Blue growth, 48 h; growth inhibition, % (no concentration beside the values); 300,000 compounds, 0.57% hits; AID 1979;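 active = growth inhibition above about 58% in most replicates, limit read from the data, passing the limit was not always enough; inconclusive = exactly half the replicates above a set limit; inactive = most replicates below a set limit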;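 note: all wells also contain fluconazole at 8 µg/ml as a sub-toxic cotreatment; 0% = median of DMSO wells and 100% = median of geldanamycin control wells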
HSF1 inhib – HSF1 inhibition | activity change, negative = inhibition, % at 7.5 µM (by protocol) | 300,000 compounds, 0.77% hits | AID 2098 | NIH3T3-HGL HSE-luciferase, MG132-induced, luminescence 8 h; active compounds read low;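 active = more than half of replicate wells show activity change below -50%, luminescence cut by over half; inconclusive = some wells, but at most half, below -50%; inactive = no replicate well below -50%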;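 note: luciferase reports HSF-1 transcriptional activity via heat shock element; 0% = median of DMSO wells and -100% = zero luminescence signal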
T cruzi repl – blocks replication of Trypanosoma cruzi | 300,000 compounds, 1.4% hits | T. cruzi beta-gal in NIH3T3, luminescence, 90 h | inhibition, % (concentration not given with the values);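 active = mean inhibition across valid replicates above about 55%, limit read from the data; inconclusive = mean below that limit but half or more replicates reach it; inactive = mean below it, under half of replicates reach it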;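 note: signal also drops with host cell toxicity which is not excluded here; 0% = plate median of DMSO wells and 100% = zero luminescence signal; higher percent means less beta-gal luminescence so fewer parasites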
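Incubation – ≥90 h infection period, 3 h prior cell attachment · System – NIH/3T3 fibroblasts plus reporter T. cruzi · Doses – compound pinned at 50 nL/well, DMSO · Read-out basis – percent inhibition of parasite-derived β-gal signal · Signal – luminescent β-galactosidase signal after 60 min lysis · Also added – 5000 T. cruzi trypomastigotes/well · Medium – Low-serum DMEM with 2% FBS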
HIF activator – HIF pathway transcriptional activation. activation, % at 7.5 µM (by protocol). U2OS HRE-luciferase reporter, luminescence; normalized: DMSO 0%, desferrioxamine 100%. 300,000 compounds, 0.32% hits;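 active = mean activation of at least 10% of the iron chelator positive control signal, with at least half of replicates also reaching 10%; inconclusive = mean and replicate majority disagree about reaching 10%; inactive = mean and most replicates under 10%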
HSF1 activator – increases HSF-1 driven luciferase reporter signal; 300,000 compounds, 1.7% hits; AID 504408; activation, % at 9 µM; NIH3T3-HGL HSF-1 luciferase reporter, MG132, 8 h; 100% = twice DMSO control signal;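 active = mean replicate activation of at least 50% with a set share of replicates each reaching 50%; inconclusive = only one of those two conditions met; inactive = mean below 50% and too few replicates reaching it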;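 note: 0% = median of the neutral control wells and 100% = twice that signal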
* marks the source's active call; other numbers are inactive results; ? = inconclusive; . = not tested or not shown.

SMILES	Calb FLC	HSF1 inhib	T cruzi repl	HIF activator	HSF1 activator
CCOc1ccccc1CN1CCN(Cc2[nH]c3ccccc3c2C)CC1CCO (stereo unspecified)	-18	-12	66*	0	-14
Cc1ccn2cc(-c3ccc(O)c(O)c3)nc2c1	.	4	-11	30*	11
O=c1oc2cc(Cl)ccc2n1CSc1nc2ccccc2s1	-7	63	0	2	104*
Cc1cc(-n2c(=O)c(C#N)cc3c(=O)n4ccccc4nc32)no1	-6	0	-7	0	4
O=[N+]([O-])c1ccc2nc(-c3ccc(Cl)cc3)[nH]c2c1	-7	32	-2	2	80*
CCC(C)Sc1nnc(CSc2nc3nc(C)cc(C)n3n2)o1 (stereo unspecified)	-2	-11	-12	0	-2
O=C1COc2ccc(OCc3ccc(F)cc3)cc21	5	34	0	2	54*
COc1ccc(OC)c(S(=O)(=O)N2CCC(c3nc4ccccc4[nH]3)CC2)c1	4	2	-7	0	-4
Nc1nc2c(s1)CCc1c-2cnn1-c1ccccc1	10	53	-11	5	72*
Cc1cc(C)c(S(=O)(=O)Nc2ccc(N(C)C)cc2)c(C)c1-n1cnnn1	-7	-65*	18	1	-70
COc1ccc2cc3cc(C(=O)N4CCN(c5ccccn5)CC4)oc3nc2c1	20	1	8	56*	4
CN(C)c1ccc(C(CNS(=O)(=O)c2ccc3ccccc3c2)N2CCOCC2)cc1 (stereo unspecified)	-5	-5	10	2	-8
O=C(Nc1ccc(OCC(=O)N2CCOCC2)cc1)Nc1cccc2ccccc12	-1	-4	-15	-1	6
COc1ccc(C(=O)Nc2ccc3c(c2)nc(CN2CCCC2)n3C)cc1	33	-86*	-14	2	-88
COC(C/C=C\C(=O)[C@@H](C)OCc1ccccc1)OC	6	2	1	1	13
CC(C)(C)c1ccc(OCCC(=O)NCC(c2cccs2)N2CCOCC2)cc1 (stereo unspecified)	-15	7	-1	-5	3
Cc1cc(C)n2nc(C(=O)N/N=C/c3c4ccccc4cc4ccccc34)nc2n1	9	144	0	4	188*
CCCn1c(C)cc(C(=O)COc2ccc(S(=O)(=O)N(CC)CC)cc2[N+](=O)[O-])c1C	-19	6	7	1	3
CC1CCc2nc(NC(=O)CSc3nc4ccccc4o3)sc2C1 (stereo unspecified)	7	-59*	4	0	-63
CC(C(=O)Nc1ccccc1Sc1ccccc1)N(c1ccccc1)S(C)(=O)=O (stereo unspecified)	-17	7	23	-1	17
COc1cc(/C=C2\SC(=S)N(CCC(=O)N3CCCCC3)C2=O)cc(OC)c1OC	6	7	-4	1	9
COCc1cc(CN2CCN(C)CC2)c(O)c2ncccc12	108*	-2	32	0	-7
Cc1cc(Nc2ccccc2)nc(NCc2ccccc2)n1	97*	3	37	1	6
CCOc1ccc(S(=O)(=O)n2c([N+](=O)[O-])cnc2C)c(C)c1C	12	5	4	0	30
COc1ccccc1-c1nn2c(-c3ccco3)nnc2s1	28	44	27	3	62*
SMILES	Calb FLC	HSF1 inhib	T cruzi repl	HIF activator	HSF1 activator
COc1ccc(/C=N/NC(=O)c2ccc(N(C)S(=O)(=O)c3ccccc3)cc2)c(OC)c1	1	9	-17	0	58*
CC(C)C(=O)Nc1cccc(NC(=S)NC(=O)c2ccccc2Cl)c1	21	1	-4	1	20
COc1ccc(CCN2CC(C(=O)NC3CCCCC3)CC2=O)cc1OC (stereo unspecified)	13	0	-5	0	0
CCn1c(O)c(/C=N/N=C2CCCCC2)c2cc(C3=NNC(=O)CC3)ccc21	-3	-6	-7	-1	1
CCc1nc(Nc2ccncc2)c2oc3ccccc3c2n1	85*	-4	66*	1	-4
O=[N+]([O-])c1cccc(Cl)c1NCCNS(=O)(=O)c1ccccc1	6	2	-14	-1	-3
C/C(N)=C(/C#N)C(=O)CSc1nnc(-c2ccc3c(c2)OCO3)o1	16	50	0	.	76*
O=C(NC1CCCCC1)C1CCN(c2nccs2)CC1	.	-58*	-2	0	-69
COc1cccc2oc3cc(C#CC4(O)CCCCC4)ccc3c(=O)c12	-7	-9	49	1	-21
COc1ccccc1C(=O)Nc1cc(Cl)ccc1O	1	19	-1	1	65*
COc1cc(/C=C2\SC(=S)N(Nc3ccccc3)C2=O)ccc1O	0	39	-9	3	31
CCc1cc(C(=O)N2CCCc3ccccc32)sc1C	-23	10	4	0	11
Cc1ccccc1Nc1nc(N)nc(-c2oc3ccccc3c2C)n1	9	43	56*	3	72*
COc1ccc(C(=O)CC(Nc2ccc([N+](=O)[O-])cc2)c2ccc(Cl)cc2)cc1 (stereo unspecified)	16	15	64*	0	12
Cc1ccc(CN2C(=O)C(C)Oc3ccccc32)cc1 (stereo unspecified)	-7	-6	18	-1	-7
Cc1ccc(OCC(O)Cn2c(=N)n(CCN3CCCCC3)c3ccccc32)cc1 (stereo unspecified)	1	-3	73*	-1	-10
CCOc1ccccc1N(CC(=O)NCc1ccccc1)C(=O)CCC(=O)Nc1cc(C)ccn1	-7	-3	29	0	6
COc1ccc(NC(=O)CCS(=O)(=O)c2ccc3c(c2)oc(=O)n3C)cc1	0	4	1	1	16
Cc1cc(OCC(=O)N(Cc2ccco2)C2CCS(=O)(=O)C2)cc(C)c1Cl (stereo unspecified)	5	11	20	1	57*
CN(CCCNC(=O)c1cc2c(Cl)nc3ccccc3c2s1)Cc1ccccc1	8	7	69*	0	-10
Cc1ccc(S(=O)(=O)n2c(=O)oc3ccccc32)cc1	1	61	-18	0	80*
O=C(O)C1CN(C(=O)c2ccccc2)c2cc(Cl)ccc2O1 (stereo unspecified)	4	2	-3	0	9
Cc1ccc(-c2csc(N(CCCN(C)C)C(=O)c3ccco3)n2)cc1	-2	-7	48	2	-26
COc1cc2c(cc1OC)C(c1cccs1)N(C(=S)NC(C)C)CC2 (stereo unspecified)	9	55	-5	-1	91*
CCCCC(=O)NC(Nc1cc(C)ccn1)(C(=O)OCC)C(F)(F)F (stereo unspecified)	7	-4	-14	-1	1
Cc1cc(Br)ccc1NC(=O)CN(C)C(=O)C1CCN(C(=O)c2ccc(F)cc2)CC1	-9	3	-1	0	-4
COc1ccc(C2NC(=S)NC3=C2CCCC3=C2SCCS2)cc1 (stereo unspecified)	4	-56*	11	235*	-60
CC(C)(C)OC(=O)N[C@H](Cc1ccccc1)C(=O)N1CCC[C@@H]1C(=O)O	-3	1	-8	-8	14
COc1cccc(-c2cc(C(=O)NCc3ccco3)no2)c1	22	28	-6	3	61*
